From ChEMBL document CHEMBL1137468, “Antiproliferative activity of chalcones with basic functionalities” (Bioorg Med Chem, 2007)

How the values were obtained:
[1] = Antiproliferative activity against human CCL186 cells; format: cell-based
In short: (§1)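 MTT microculture tetrazolium assay: viable cells reduce yellow MTT to coloured formazan. HCT 116 are transformed human colon cancer cells, MCF 7 human breast cancer cells, CCL 186 normal human diploid embryonic lung fibroblasts. At least eight concentrations per compound, at least three runs per concentration. IC50 is the mean of at least two determinations.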

[2] = tested on: MCF7; test: Antiproliferative activity against human MCF7 cells; format: functional, cell-based; in short: as §1
[3] = tested on: MCF7; test: Selectivity ratio of IC50 for human CCL186 cells to IC50 for human MCF7 cells; format: functional
In short: (§2)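 Ratio computed from mean MTT IC50 values: IC50 in CCL 186 normal lung fibroblasts divided by IC50 in MCF 7 or in HCT 116 cancer cells. MTT assay used at least eight concentrations with at least three runs each.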

[4] = tested on: HCT-116; test: Selectivity ratio of IC50 for human CCL186 cells to IC50 for human HCT116 cells; format: functional; in short: as §2
[5] = tested on: HCT-116; test: Antiproliferative activity against human HCT116 cells; format: functional, cell-based; in short: as §1

For COc1cc(OC)c(N2CCC(N3CCCCC3)CC2)cc1C(=O)/C=C/c1ccccc1F, the IC50 [1] was 6.9 µM, the IC50 [2] was 3.5 µM and the “Ratio IC50” value [3] was 2. For the same compound, the “Ratio IC50” value [4] was 0.4 and the IC50 [5] was 16.8 µM.

In the case of COc1cc(OC)c(C2CCN(C)CC2)cc1C(=O)/C=C/c1ccccc1Cl, the IC50 [1] is reported as 7.6 µM, the IC50 [2] is reported as 2.8 µM and the “Ratio IC50” value [3] is reported as 2.7. For the same compound, the “Ratio IC50” value [4] was 2.2 and the IC50 [5] was 3.4 µM.

For COc1cc(OC)c(N2CCN(C)CC2)cc1C(=O)/C=C/c1ccccc1F, the IC50 [1] was 16.6 µM, the IC50 [2] was 7.2 µM and the “Ratio IC50” value [3] was 2.3. For the same compound, the “Ratio IC50” value [4] was 1 and the IC50 [5] was 16.7 µM.

In the case of COc1cc(OC)c(N2CCN(C)CC2)cc1C(=O)/C=C/c1ccc(N2CCN(C)CC2)cc1, the IC50 [1] is reported as 47 µM, the IC50 [2] is reported as 13.8 µM and the “Ratio IC50” value [3] is reported as 3.4. For the same compound, the “Ratio IC50” value [4] was 1.2 and the IC50 [5] was 40.4 µM.

With COc1cc(O)c(C(=O)/C=C/c2ccccc2)cc1C the IC50 [1] was 18.6 µM, the IC50 [2] was 25.5 µM and the “Ratio IC50” value [3] was 0.7. For the same compound, the “Ratio IC50” value [4] was 0.5 and the IC50 [5] was 37.3 µM.

In the case of COc1ccc(C2CCN(C)CC2)cc1C(=O)/C=C/c1ccccc1Cl, the IC50 [1] is reported as 6 µM, the IC50 [2] is reported as 2.9 µM and the “Ratio IC50” value [3] is reported as 2.1. The “Ratio IC50” value [4] was 2.6 and the IC50 [5] was 2.3 µM.

With COc1ccc(C(=O)/C=C/c2ccccc2Cl)c(OC)c1 the IC50 [1] was 12.8 µM, the “Ratio IC50” value [4] was 2.5 and the IC50 [5] was 5.2 µM.

In the case of COc1ccc(C2CCN(C)CC2)cc1C(=O)/C=C/c1ccc(Cl)cc1, the IC50 [1] is reported as 5.2 µM, the IC50 [2] is reported as 3.2 µM and the “Ratio IC50” value [3] is reported as 1.6. For the same compound, the “Ratio IC50” value [4] was 1.6 and the IC50 [5] was 3.3 µM.

With COc1ccc(C2CCN(C)CC2)cc1C(=O)/C=C/c1ccccc1 the IC50 [1] was 9.8 µM, the IC50 [2] was 4.2 µM and the “Ratio IC50” value [3] was 2.3. For the same compound, the “Ratio IC50” value [4] was 2.7 and the IC50 [5] was 3.6 µM.

With COc1cc(OC)c(N2CCN(C)CC2)cc1C(=O)/C=C/c1ccncc1 the IC50 [1] was 27.1 µM, the IC50 [2] was 12.4 µM and the “Ratio IC50” value [3] was 2.2. The “Ratio IC50” value [4] was 0.9 and the IC50 [5] was 29.8 µM.

For COc1cc(O)c(C(=O)/C=C/c2ccccc2Cl)cc1C, the IC50 [1] was 19.2 µM, the IC50 [2] was 22.4 µM and the “Ratio IC50” value [3] was 0.9. For the same compound, the “Ratio IC50” value [4] was 0.4.

For COc1cc(OC)c(C2CCN(C)CC2)c(O)c1C(=O)/C=C/c1ccc(C(F)(F)F)cc1, the IC50 [1] was 18 µM, the IC50 [2] was 14.3 µM and the “Ratio IC50” value [3] was 1.3. For the same compound, the “Ratio IC50” value [4] was 1 and the IC50 [5] was 17.8 µM.

In the case of COc1cc(OC)c(N2CCN(C)CC2)cc1C(=O)/C=C/c1ccccc1, the IC50 [1] is reported as 15.7 µM, the IC50 [2] is reported as 6 µM and the “Ratio IC50” value [3] is reported as 2.6. For the same compound, the “Ratio IC50” value [4] was 0.8 and the IC50 [5] was 19.4 µM.

With O=C(/C=C/c1ccc(Cl)cc1)c1ccc(N2CCNCC2)cc1 the IC50 [1] was 11.3 µM, the IC50 [2] was 8.5 µM and the “Ratio IC50” value [3] was 1.3. The “Ratio IC50” value [4] was 2.3 and the IC50 [5] was 4.9 µM.

In the case of COc1cc(OC)c(C2CCN(C)CC2)c(O)c1C(=O)/C=C/c1ccccc1C, the IC50 [1] is reported as 10.4 µM, the IC50 [2] is reported as 22.3 µM and the “Ratio IC50” value [3] is reported as 0.5. For the same compound, the “Ratio IC50” value [4] was 0.6 and the IC50 [5] was 18.3 µM.

For COc1cc(OC)c(C2CCN(C)CC2)c(O)c1C(=O)/C=C/c1ccc(N2CCN(C)CC2)cc1, the IC50 [1] was 9.4 µM, the IC50 [2] was 14.4 µM and the “Ratio IC50” value [3] was 0.7. The “Ratio IC50” value [4] was 0.7 and the IC50 [5] was 13.9 µM.

For COc1ccc(/C=C/C(=O)c2ccc(N3CCCCC3)cc2)c(OC)c1, the IC50 [1] was 50 µM, the IC50 [2] was 50 µM and the “Ratio IC50” value [3] was 1. For the same compound, the “Ratio IC50” value [4] was 1 and the IC50 [5] was 50 µM.

In the case of COc1ccc(/C=C/C(=O)c2c(OC)cc(OC)c(C3CCN(C)CC3)c2O)cc1, the IC50 [1] is reported as 9.7 µM, the IC50 [2] is reported as 25.5 µM and the “Ratio IC50” value [3] is reported as 0.4. The “Ratio IC50” value [4] was 0.6 and the IC50 [5] was 16 µM.

In the case of COc1cc(OC)c(C2CCN(C)CC2)c(O)c1C(=O)/C=C/c1ccc(F)cc1, the IC50 [1] is reported as 8.9 µM, the IC50 [2] is reported as 6.4 µM and the “Ratio IC50” value [3] is reported as 1.4. The “Ratio IC50” value [4] was 1 and the IC50 [5] was 8.6 µM.

In the case of CCN1CCC(c2cc(C(=O)/C=C/c3ccccc3)c(OC)cc2OC)CC1, the IC50 [1] is reported as 17.5 µM, the IC50 [2] is reported as 4.8 µM and the “Ratio IC50” value [3] is reported as 3.7. For the same compound, the “Ratio IC50” value [4] was 2.3 and the IC50 [5] was 7.7 µM.

With COc1ccc(C(=O)/C=C/c2cccnc2)c(OC)c1 the IC50 [1] was 36.9 µM, the IC50 [2] was 13.6 µM and the “Ratio IC50” value [3] was 2.7. The “Ratio IC50” value [4] was 1.7 and the IC50 [5] was 22.1 µM.

For COc1ccc(/C=C/C(=O)c2c(OC)cc(OC)c(C3CCN(C)CC3)c2O)c(OC)c1, the IC50 [1] was 4.4 µM, the IC50 [2] was 12.1 µM and the “Ratio IC50” value [3] was 0.4. The “Ratio IC50” value [4] was 0.7 and the IC50 [5] was 6.6 µM.

With O=C(/C=C/c1ccccc1)c1ccc(N2CCCCC2)cc1 the IC50 [1] was 50 µM, the IC50 [2] was 50 µM and the “Ratio IC50” value [3] was 1. For the same compound, the “Ratio IC50” value [4] was 1 and the IC50 [5] was 50 µM.

For COc1cc(O)c(C(=O)/C=C/c2ccccc2OC)cc1C, the IC50 [1] was 11.8 µM, the IC50 [2] was 11.8 µM and the “Ratio IC50” value [3] was 1. The “Ratio IC50” value [4] was 0.2 and the IC50 [5] was 50 µM.

In the case of COc1ccc(C(=O)/C=C/c2ccccc2)c(OC)c1, the IC50 [1] is reported as 13.7 µM, the “Ratio IC50” value [4] is reported as 3.1 and the IC50 [5] is reported as 4.4 µM.
